# Marks after values point to notes of the source that are not given here.
# How the values were obtained:
# [1] = Aqueous solubility in distilled water; type: physicochemical; settings: 25 ± 1 °C
# [2] = Partition coefficient, n-octanol/water, shake flask method; type: physicochemical
# [3] = In vivo pharmacokinetics in plasma after oral administration; set-up: species or system Wistar rats; settings: rat
# In short: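 Male Wistar rats (200-250 g, n = 6) housed in metabolic cages, fasted 24 h, water ad libitum. Single oral dose of prodrug (377.5 mg) or parent acid (270 mg) suspended in sodium CMC in saline (1 mL). Retro-orbital blood taken at 0 min, every 15 min for 1 h, bi-hourly to 12 h, and at 24 h, into EDTA tubes. Plasma quantified by HPLC against 80% human plasma calibration.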
# [4] = test system: TNBS-induced colitis; test: TNBS-induced experimental colitis: clinical activity score rate; type: in vivo, Wistar rats; settings: for Clinical activity score rate, 6 d: day 6, oral treatment day 6 to 10; for Clinical activity score rate, 6 d / Clinical activity score rate, 7 d / Clinical activity score rate, 8 d / Clinical activity score rate, 9 d / Clinical activity score rate, 10 d / Clinical activity score rate, 11 d: score 0-4; for Clinical activity score rate, 7 d: day 7, oral treatment day 6 to 10; for Clinical activity score rate, 8 d: day 8, oral treatment day 6 to 10; for Clinical activity score rate, 9 d: day 9, oral treatment day 6 to 10; for Clinical activity score rate, 10 d: day 10, oral treatment day 6 to 10; for Clinical activity score rate, 11 d: day 11, after oral treatment day 6 to 10
# In short: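 Male Wistar rats (200-230 g, n = 6/group), starved 48 h, given intrarectal TNBS 100 mg/kg in 50% v/v ethanol (0.25 mL) on day 3. Oral dosing days 6-10 as 1% sodium CMC suspension, equimolar to parent acid. Weight loss, stool consistency and rectal bleeding each scored 0-4 daily and averaged per group. Two-way ANOVA with Bonferroni versus disease control.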
# [5] = test system: myeloperoxidase (MPO); test: TNBS-induced experimental colitis: colonic MPO activity; type: in vivo, Wistar rats; settings: TNBS colitis rats, day 11, oral treatment day 6 to 10
# In short: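 Colon dissected on day 11 from TNBS-colitic male Wistar rats (intrarectal TNBS 100 mg/kg in 50% ethanol on day 3; oral dosing in 1% sodium CMC days 6-10; n = 6). MPO assayed by a published method, one unit degrading […] hydrogen peroxide at 25 °C. Reported as […]; one-way ANOVA with Dunnett's test.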
# [6] = released from SLZ in the colon; cited from earlier work
# [7] = test system: chronic UC; settings: chronic UC patients ref 24; cited from earlier work
SMILES,Aq. Solubility [1],log Poct [2],Time of disappearance of BBA from blood [3],Time of first appearance of BBA in blood [3],Time of maximum BBA in blood [3],"Clinical activity score rate, 6 d [4]","Clinical activity score rate, 7 d [4]","Clinical activity score rate, 8 d [4]","Clinical activity score rate, 9 d [4]","Clinical activity score rate, 10 d [4]","Clinical activity score rate, 11 d [4]",Minimized clinical activity score rate ([4]; oral treatment day 6 to 10),Colonic MPO activity [5],Fraction entering circulation by absorption from large intestine [6],Remission rate [7]
"C[C@H]1[C@H](C)CC[C@]2(C)CC[C@]3(C)C(=CC[C@@H]4[C@@]5(C)CC[C@@H](O)[C@](C)(C(=O)O)[C@@H]5CC[C@]43C)[C@H]12 [BBA, β-boswellic acid]",practically insoluble,9.3,24 h,30 min,240 min,2.77 ± 1.34,3.00 ± 1.00,2.33 ± 0.57,1.99 ± 0.66,1.33 ± 1.15,0.99 ± 1.10 ^e,79%,60.71 mU/100 mg tissue,,
"N[C@@H](Cc1c[nH]cn1)C(=O)O [H, L-histidine]",,,,,,2.33 ± 0.67,2.55 ± 0.50,2.88 ± 0.83,2.77 ± 0.69,2.60 ± 0.82,2.00 ± 1.00^NS,,,,
"N[C@H](Cc1ccccc1)C(=O)O [P, D-phenylalanine]",,,,,,2.22 ± 0.83,2.55 ± 0.50,3.16 ± 1.04,3.33 ± 1.15,2.66 ± 1.44,2.27 ± 1.13^NS,,,,
"Nc1ccc(O)c(C(=O)O)c1 [Prodrug 5-ASA, 5-aminosalicylate]",,,,,,,,,,,,,,30%,
"O=C(O)c1cc(/N=N/c2ccc(S(=O)(=O)Nc3ccccn3)cc2)ccc1O [SLZ, Sulfasalazine]",,,,,,2.88 ± 0.83,2.44 ± 0.50,1.61 ± 1.13,1.11 ± 1.01,0.72 ± 0.75,0.38 ± 0.60 ^e,,36.21 mU/100 mg tissue,,75%
"N[C@@H](Cc1c[nH]c2ccccc12)C(=O)O [T, L-tryptophan]",,,,,,2.44 ± 0.69,2.60 ± 0.58,2.94 ± 0.82,2.66 ± 0.66,2.16 ± 1.08,1.88 ± 1.17 ^a,,,,
"N[C@@H](Cc1ccc(O)cc1)C(=O)O [TY, L-tyrosine]",,,,,,2.11 ± 0.84,2.55 ± 0.50,3.22 ± 1.07,3.33 ± 1.15,2.72 ± 1.49,2.33 ± 1.45^NS,,,,
